# The source made the active and inactive calls. No cut-off for these calls is given here.
# Legend:
# Mus musculus [1] = test: Neurotoxicity in CF1 mouse assessed as minimal motor impairment at 100 mg/kg, ip after 0.5 hrs by rotorod test; format: toxicity, organism-based; set-up: dose 100 mg/kg, route intraperitoneal; settings: in vivo
# Method in brief: (§1)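 Rotarod neurotoxicity screen in mice dosed i.p. at 30, 100 or 300 mg/kg, read 0.5 or 4 h after dosing. The animal must stay on a rod rotating at 6 rpm without falling, measured 3 times within 1 min. A fall counts as minimal motor impairment. Result is recorded as impaired animals over animals used.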
# Rattus norvegicus [2] = test: Anticonvulsant activity in po dosed Sprague-Dawley rat assessed as protection against maximal electroshock-induced seizures after 4 hrs; format: functional
# Method in brief: (§2)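 Quantitative oral assay in rats, run at a time to peak effect of 4 h. ED50 is the dose protecting 50% of animals against MES or ScMet seizures, with 95% confidence interval. TD50 is the dose giving neurotoxicity in 50% of animals. PI = TD50/ED50.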
# Rattus norvegicus [3] = test: Neurotoxicity in Sprague-Dawley rat assessed as minimal motor impairment at 30 mg/kg, po after 1 hr by rotorod test; settings: in vivo
# Mus musculus [4] = test: Neurotoxicity in CF1 mouse assessed as minimal motor impairment at 100 mg/kg, ip after 4 hrs by rotorod test; format: toxicity, organism-based; set-up: dose 100 mg/kg, route intraperitoneal; settings: in vivo; method in brief: as §1
# Rattus norvegicus [5] = test: Neurotoxicity in Sprague-Dawley rat assessed as minimal motor impairment at 30 mg/kg, po after 2 hrs by rotorod test; settings: in vivo
# Rattus norvegicus [6] = test: Protective index, ratio of TD50 for po dosed Sprague-Dawley rat assessed as minimal motor impairment by rotorod test to ED50 for po dosed Sprague-Dawley rat assessed as protection against maximal electroshock-induced seizures; format: functional; method in brief: as §2
# [7] = Neurotoxicity in po dosed Sprague-Dawley rat assessed as minimal motor impairment by rotorod test; format: toxicity, organism-based; settings: in vivo
# Rattus norvegicus [8] = test: Neurotoxicity in Sprague-Dawley rat assessed as minimal motor impairment at 30 mg/kg, po after 0.5 hrs by rotorod test; settings: in vivo
# Mus musculus [9] = test: Neurotoxicity in CF1 mouse assessed as minimal motor impairment at 30 mg/kg, ip after 4 hrs by rotorod test; format: toxicity, organism-based; set-up: dose 30 mg/kg, route intraperitoneal; settings: in vivo; method in brief: as §1
# Mus musculus [10] = test: Neurotoxicity in CF1 mouse assessed as minimal motor impairment at 300 mg/kg, ip after 4 hrs by rotorod test; format: toxicity, organism-based; set-up: dose 300 mg/kg, route intraperitoneal; settings: in vivo; method in brief: as §1
# Mus musculus [11] = test: Neurotoxicity in CF1 mouse assessed as minimal motor impairment at 300 mg/kg, ip after 0.5 hrs by rotorod test; format: toxicity, organism-based; set-up: dose 300 mg/kg, route intraperitoneal; settings: in vivo; method in brief: as §1
# Rattus norvegicus [12] = test: Anticonvulsant activity in po dosed Sprague-Dawley rat assessed as protection against subcutaneous metrazole-induced seizures after 4 hrs; format: functional; method in brief: as §2
# Rattus norvegicus [13] = test: Neurotoxicity in Sprague-Dawley rat assessed as minimal motor impairment at 30 mg/kg, po after 0.25 hrs by rotorod test; settings: in vivo
# Mus musculus [14] = test: Neurotoxicity in CF1 mouse assessed as minimal motor impairment at 30 mg/kg, ip after 0.5 hrs by rotorod test; format: toxicity, organism-based; set-up: dose 30 mg/kg, route intraperitoneal; settings: in vivo; method in brief: as §1
# Rattus norvegicus [15] = test: Neurotoxicity in Sprague-Dawley rat assessed as minimal motor impairment at 30 mg/kg, po after 4 hrs by rotorod test; settings: in vivo
# Mus musculus [16] = test: Anticonvulsant activity in CF1 mouse assessed as protection against subcutaneous metrazole-induced seizures at 100 mg/kg, ip after 0.5 hrs; format: functional, organism-based; set-up: dose 100 mg/kg
# Method in brief: (§3)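 Mice given compound i.p. at 30, 100 or 300 mg/kg and tested 0.5 or 4 h after dosing. Seizures were induced by maximal electroshock (MES) or subcutaneous metrazole (ScMet). Prevention of seizures counts as protection. Result is recorded as number of animals protected over number tested.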
# Mus musculus [17] = test: Anticonvulsant activity in CF1 mouse assessed as protection against maximal electroshock-induced seizures at 30 mg/kg, ip after 4 hrs; format: functional, organism-based; set-up: dose 30 mg/kg; method in brief: as §3
# Rattus norvegicus [18] = test: Anticonvulsant activity in Sprague-Dawley rat assessed as protection against maximal electroshock-induced seizures at 30 mg/kg, po after 1 hr; format: functional, organism-based; set-up: dose 30 mg/kg
# Method in brief: (§4)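 Rats dosed orally at 30 mg/kg and tested in MES at several time points after dosing. Protection means seizures were prevented. Result is recorded as number of animals protected over number tested.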
# Rattus norvegicus [19] = test: Anticonvulsant activity in Sprague-Dawley rat assessed as protection against maximal electroshock-induced seizures at 30 mg/kg, po after 0.25 hrs; format: functional, organism-based; set-up: dose 30 mg/kg; method in brief: as §4
# Rattus norvegicus [20] = test: Anticonvulsant activity in Sprague-Dawley rat assessed as protection against maximal electroshock-induced seizures at 30 mg/kg, po after 2 hrs; format: functional, organism-based; set-up: dose 30 mg/kg; method in brief: as §4
# Mus musculus [21] = test: Anticonvulsant activity in CF1 mouse assessed as protection against maximal electroshock-induced seizures at 30 mg/kg, ip after 0.5 hrs; format: functional, organism-based; set-up: dose 30 mg/kg; method in brief: as §3
# Mus musculus [22] = test: Anticonvulsant activity in CF1 mouse assessed as protection against maximal electroshock-induced seizures at 300 mg/kg, ip after 4 hrs; format: functional, organism-based; set-up: dose 300 mg/kg; method in brief: as §3
# Rattus norvegicus [23] = test: Anticonvulsant activity in Sprague-Dawley rat assessed as protection against maximal electroshock-induced seizures at 30 mg/kg, po after 0.5 hrs; format: functional, organism-based; set-up: dose 30 mg/kg; method in brief: as §4
# Mus musculus [24] = test: Anticonvulsant activity in CF1 mouse assessed as protection against subcutaneous metrazole-induced seizures at 300 mg/kg, ip after 4 hrs; format: functional, organism-based; set-up: dose 300 mg/kg; method in brief: as §3
# Mus musculus [25] = test: Anticonvulsant activity in CF1 mouse assessed as protection against subcutaneous metrazole-induced seizures at 300 mg/kg, ip after 0.5 hrs; format: functional, organism-based; set-up: dose 300 mg/kg; method in brief: as §3
# Mus musculus [26] = test: Anticonvulsant activity in CF1 mouse assessed as protection against subcutaneous metrazole-induced seizures at 100 mg/kg, ip after 4 hrs; format: functional, organism-based; set-up: dose 100 mg/kg; method in brief: as §3
# Mus musculus [27] = test: Anticonvulsant activity in CF1 mouse assessed as protection against subcutaneous metrazole-induced seizures at 30 mg/kg, ip after 0.5 hrs; format: functional, organism-based; set-up: dose 30 mg/kg; method in brief: as §3
# Mus musculus [28] = test: Anticonvulsant activity in CF1 mouse assessed as protection against subcutaneous metrazole-induced seizures at 30 mg/kg, ip after 4 hrs; format: functional, organism-based; set-up: dose 30 mg/kg; method in brief: as §3
# Rattus norvegicus [29] = species: Rattus norvegicus; test: Displacement of [3H]CGP-12177 from beta1-adrenergic receptor in rat cerebral cortex at 50 uM after 60 mins by scintillation counting; format: tissue-based
# Mus musculus [30] = test: Anticonvulsant activity in CF1 mouse assessed as protection against maximal electroshock-induced seizures at 100 mg/kg, ip after 4 hrs; format: functional, organism-based; set-up: dose 100 mg/kg; method in brief: as §3
compound,measurement,setting,value
COc1ccc2c(=O)c3cc(CN4CCN(Cc5ccccc5)CC4)ccc3oc2c1,Activity,Mus musculus [1],Non-toxic
same,ED50,Rattus norvegicus [2],105 mg/kg
same,Activity,Rattus norvegicus [3],Non-toxic
same,Activity,Mus musculus [4],Non-toxic
same,Activity,Rattus norvegicus [5],Non-toxic
same,Ratio TD50/ED50,Rattus norvegicus [6],>2.86
same,TD50,[7],> 300 mg/kg
same,Activity,Rattus norvegicus [8],Non-toxic
same,Activity,Mus musculus [9],Non-toxic
same,Activity,Mus musculus [10],Non-toxic
same,Activity,Mus musculus [11],Non-toxic
same,ED50,Rattus norvegicus [12],> 250 mg/kg
same,Activity,Rattus norvegicus [13],Non-toxic
same,Activity,Mus musculus [14],Non-toxic
same,Activity,Rattus norvegicus [15],Non-toxic
COc1ccc2c(=O)c3cc(CN4CCN(C)CC4)ccc3oc2c1,Activity,Mus musculus [16],inactive
same,Activity,Mus musculus [17],inactive
same,Activity,Rattus norvegicus [18],inactive
same,Activity,Rattus norvegicus [19],inactive
same,Activity,Rattus norvegicus [20],inactive
same,Activity,Mus musculus [21],inactive
same,Activity,Mus musculus [22],Active
same,Activity,Rattus norvegicus [23],inactive
same,Activity,Mus musculus [24],inactive
same,Activity,Mus musculus [25],inactive
same,Activity,Mus musculus [26],inactive
same,Activity,Mus musculus [27],inactive
same,Activity,Mus musculus [28],inactive
same,inhibition,Rattus norvegicus [29],inactive
same,Activity,Mus musculus [30],inactive

# Source: ChEMBL document CHEMBL2401625, “Synthesis and evaluation of pharmacological properties of some new xanthone derivatives with piperazine moiety” (Bioorg Med Chem Lett, 2013)
